Measurements from ChEMBL document CHEMBL1125826, “Synthesis and biological activity of 5-amino- and 5-hydroxyquinolones, and the overwhelming influence of the remote N1-substituent in determining the structure-activity relationship” (1991).
Values after ≈ are worked out from the molar mass of the structure shown.

How the values were obtained:
Format in all cases: functional
Enterococcus faecalis = experiment: Antibacterial activity was determined against gram positive organism, Streptococcus faecalis MGH-2; details: Enterococcus faecalis; read-out: MIC
In short: (§1)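 MIC (µg/mL) by standard microtitration against a panel of 10 Gram-positive and Gram-negative organisms; values averaged from multiple experiments.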

Staphylococcus aureus [1] = experiment: Antibacterial activity was determined against gram positive organism, Staphylococcus aureus UC76; in short: as §1
Bacteria [2] = experiment: MIC ratio measured as the mean MICs of gram-negative bacteria
In short: (§2)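 Geometric mean of the microtitration MICs (µg/mL) over the Gram-negative organisms, and separately over the Gram-positive organisms, of the 10-strain panel; individual MICs averaged from multiple experiments.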

Streptococcus pyogenes = experiment: Antibacterial activity was determined against gram positive organism, Streptococcus pyogenes C203; details: Streptococcus pyogenes; read-out: MIC; in short: as §1
Klebsiella pneumoniae = experiment: Antibacterial activity was determined against gram negative organism, Klebsiella pneumoniae MGH-2; details: Klebsiella pneumoniae; read-out: MIC; in short: as §1
Pseudomonas aeruginosa = experiment: Antibacterial activity was determined against gram negative organism, Pseudomonas aeruginosa UI-18; details: Pseudomonas aeruginosa; read-out: MIC; in short: as §1
Staphylococcus aureus [3] = experiment: Antibacterial activity was determined against gram positive organism, Staphylococcus aureus H228; details: Staphylococcus aureus; read-out: MIC; in short: as §1
Bacteria [4] = experiment: Antibacterial activity was determined against gram negative organism, Providencia rettgeri. M1771; details: Bacteria; read-out: MIC; in short: as §1
Enterobacter cloacae = experiment: Antibacterial activity was determined against gram negative organism, Enterobacter cloacae MA2646; details: Enterobacter cloacae; read-out: MIC
Streptococcus pneumoniae = experiment: Antibacterial activity was determined against gram positive organism, Streptococcus pneumoniae SV-1; details: Streptococcus pneumoniae; read-out: MIC; in short: as §1
Bacteria [5] = experiment: MIC ratio measured as the mean MICs of gram-positive bacteria; in short: as §2
[6] = biological target: DNA gyrase (Escherichia coli) (UniProt P0AES6+P0AES4); experiment: Minimum inhibitory concentration against Escherichia coli DNA-gyrase in supercoiling assay
Escherichia coli = experiment: Antibacterial activity was determined against gram negative organism, Escherichia coli vogel; details: Escherichia coli; read-out: MIC; in short: as §1
[7] = Staphylococcus aureus, read-out: MIC

MIC (Enterococcus faecalis)	MIC (Staphylococcus aureus [1])	Geometric mean MIC over Gram-negative bacteria (µg/mL) (Bacteria [2])	MIC (Streptococcus pyogenes)	MIC (Klebsiella pneumoniae)	MIC (Pseudomonas aeruginosa)	MIC (Staphylococcus aureus [3])	MIC (Bacteria [4])	MIC (Enterobacter cloacae)	MIC (Streptococcus pneumoniae)	Geometric mean MIC over Gram-positive bacteria (µg/mL) (Bacteria [5])	MIC [6]	MIC (Escherichia coli)	MIC (Staphylococcus aureus [1]; [7])	SMILES
6.3 µg/mL (≈ 17.2 µM)	0.8 µg/mL (≈ 2.19 µM)	0.79	6.3 µg/mL (≈ 17.2 µM)	0.4 µg/mL (≈ 1.09 µM)	12.5 µg/mL (≈ 34.2 µM)	1.6 µg/mL (≈ 4.38 µM)	1.6 µg/mL (≈ 4.38 µM)	0.2 µg/mL (≈ 0.547 µM)	6.3 µg/mL (≈ 17.2 µM)	3.17	3.8 µg/mL (≈ 10.4 µM)	0.2 µg/mL (≈ 0.547 µM)	–	CCn1cc(C(=O)O)c(=O)c2cc(F)c(N3CC(C)NC(C)C3)c(F)c21 (stereo not drawn)
3.1 µg/mL (≈ 8.43 µM)	0.4 µg/mL (≈ 1.09 µM)	0.6	3.1 µg/mL (≈ 8.43 µM)	0.4 µg/mL (≈ 1.09 µM)	6.3 µg/mL (≈ 17.1 µM)	1.6 µg/mL (≈ 4.35 µM)	0.8 µg/mL (≈ 2.18 µM)	0.2 µg/mL (≈ 0.544 µM)	3.1 µg/mL (≈ 8.43 µM)	1.8	5 µg/mL (≈ 13.6 µM)	0.2 µg/mL (≈ 0.544 µM)	–	CCn1cc(C(=O)O)c(=O)c2cc(F)c(N3CCNC(C)C3)c(Cl)c21 (stereo not drawn)
1.6 µg/mL (≈ 4.8 µM)	0.2 µg/mL (≈ 0.6 µM)	0.23	1.6 µg/mL (≈ 4.8 µM)	0.2 µg/mL (≈ 0.6 µM)	1.6 µg/mL (≈ 4.8 µM)	1.6 µg/mL (≈ 4.8 µM)	0.2 µg/mL (≈ 0.6 µM)	0.1 µg/mL (≈ 0.3 µM)	1.6 µg/mL (≈ 4.8 µM)	1.05	2.5 µg/mL (≈ 7.5 µM)	0.1 µg/mL (≈ 0.3 µM)	–	CCn1cc(C(=O)O)c(=O)c2cc(F)c(N3CCNC(C)C3)cc21 (stereo not drawn)
0.4 µg/mL (≈ 1.01 µM)	–	1.38	0.2 µg/mL (≈ 0.506 µM)	0.8 µg/mL (≈ 2.02 µM)	12.5 µg/mL (≈ 31.6 µM)	0.4 µg/mL (≈ 1.01 µM)	3.1 µg/mL (≈ 7.84 µM)	0.4 µg/mL (≈ 1.01 µM)	0.2 µg/mL (≈ 0.506 µM)	0.2	2.5 µg/mL (≈ 6.32 µM)	0.4 µg/mL (≈ 1.01 µM)	0.05 µg/mL (≈ 0.126 µM)	CCNCC1CCN(c2c(F)c(O)c3c(=O)c(C(=O)O)cn(CC)c3c2F)C1 (stereo not drawn)
0.2 µg/mL (≈ 0.479 µM)	0.025 µg/mL (≈ 0.0599 µM)	0.15	0.1 µg/mL (≈ 0.24 µM)	0.1 µg/mL (≈ 0.24 µM)	1.6 µg/mL (≈ 3.83 µM)	0.1 µg/mL (≈ 0.24 µM)	0.2 µg/mL (≈ 0.479 µM)	0.05 µg/mL (≈ 0.12 µM)	0.1 µg/mL (≈ 0.24 µM)	0.087	0.75 µg/mL (≈ 1.8 µM)	0.05 µg/mL (≈ 0.12 µM)	–	CC1CN(c2cc3c(cc2F)c(=O)c(C(=O)O)cn3-c2ccc(F)cc2F)CCN1 (stereo not drawn) [TEMAFLOXACIN]
3.1 µg/mL (≈ 8.82 µM)	0.4 µg/mL (≈ 1.14 µM)	0.26	3.1 µg/mL (≈ 8.82 µM)	0.2 µg/mL (≈ 0.569 µM)	1.6 µg/mL (≈ 4.55 µM)	1.6 µg/mL (≈ 4.55 µM)	0.4 µg/mL (≈ 1.14 µM)	0.1 µg/mL (≈ 0.285 µM)	1.6 µg/mL (≈ 4.55 µM)	1.58	2.5 µg/mL (≈ 7.12 µM)	0.1 µg/mL (≈ 0.285 µM)	–	CCn1cc(C(=O)O)c(=O)c2cc(F)c(N3CCNC(C)C3)c(F)c21 (stereo not drawn) [LOMEFLOXACIN]
12.5 µg/mL (≈ 31.5 µM)	–	4.18	25 µg/mL (≈ 63 µM)	6.3 µg/mL (≈ 15.9 µM)	12.5 µg/mL (≈ 31.5 µM)	3.1 µg/mL (≈ 7.81 µM)	6.3 µg/mL (≈ 15.9 µM)	1.6 µg/mL (≈ 4.03 µM)	25 µg/mL (≈ 63 µM)	8.27	7.5 µg/mL (≈ 18.9 µM)	1.6 µg/mL (≈ 4.03 µM)	1.6 µg/mL (≈ 4.03 µM)	CCn1cc(C(=O)O)c(=O)c2c(N)c(F)c(N3CC(C)NC(C)C3)c(Cl)c21 (stereo not drawn)
0.4 µg/mL (≈ 1.13 µM)	0.1 µg/mL (≈ 0.283 µM)	0.13	0.4 µg/mL (≈ 1.13 µM)	0.1 µg/mL (≈ 0.283 µM)	0.8 µg/mL (≈ 2.26 µM)	0.4 µg/mL (≈ 1.13 µM)	0.2 µg/mL (≈ 0.565 µM)	0.05 µg/mL (≈ 0.141 µM)	0.4 µg/mL (≈ 1.13 µM)	0.3	2.5 µg/mL (≈ 7.07 µM)	0.05 µg/mL (≈ 0.141 µM)	–	CCn1cc(C(=O)O)c(=O)c2cc(F)c(N3CCC(N)C3)c(Cl)c21 (stereo not drawn)

SMILES	MIC (Enterococcus faecalis)	MIC (Staphylococcus aureus [1])	Geometric mean MIC over Gram-negative bacteria (µg/mL) (Bacteria [2])	MIC (Streptococcus pyogenes)	MIC (Klebsiella pneumoniae)	MIC (Pseudomonas aeruginosa)	MIC (Staphylococcus aureus [3])	MIC (Bacteria [4])	MIC (Enterobacter cloacae)	MIC (Streptococcus pneumoniae)	Geometric mean MIC over Gram-positive bacteria (µg/mL) (Bacteria [5])	MIC [6]	MIC (Escherichia coli)	MIC (Staphylococcus aureus [1]; [7])
CCn1cc(C(=O)O)c(=O)c2cc(F)c(N3CCNCC3)c(F)c21	1.6 µg/mL (≈ 4.74 µM)	0.4 µg/mL (≈ 1.19 µM)	0.17	3.1 µg/mL (≈ 9.19 µM)	0.1 µg/mL (≈ 0.296 µM)	0.8 µg/mL (≈ 2.37 µM)	1.6 µg/mL (≈ 4.74 µM)	0.2 µg/mL (≈ 0.593 µM)	0.1 µg/mL (≈ 0.296 µM)	3.1 µg/mL (≈ 9.19 µM)	1.58	2.5 µg/mL (≈ 7.41 µM)	0.1 µg/mL (≈ 0.296 µM)	–
CCn1cc(C(=O)O)c(=O)c2c(O)c(F)c(N3CCNCC3)c(F)c21	25 µg/mL (≈ 70.8 µM)	–	0.8	25 µg/mL (≈ 70.8 µM)	0.8 µg/mL (≈ 2.26 µM)	1.6 µg/mL (≈ 4.53 µM)	12.5 µg/mL (≈ 35.4 µM)	1.6 µg/mL (≈ 4.53 µM)	0.4 µg/mL (≈ 1.13 µM)	25 µg/mL (≈ 70.8 µM)	12.56	5 µg/mL (≈ 14.2 µM)	0.4 µg/mL (≈ 1.13 µM)	1.6 µg/mL (≈ 4.53 µM)
CCn1cc(C(=O)O)c(=O)c2cc(F)c(N3CCNCC3)c(Cl)c21	3.1 µg/mL (≈ 8.76 µM)	0.2 µg/mL (≈ 0.565 µM)	0.3	3.1 µg/mL (≈ 8.76 µM)	0.2 µg/mL (≈ 0.565 µM)	3.1 µg/mL (≈ 8.76 µM)	0.4 µg/mL (≈ 1.13 µM)	0.4 µg/mL (≈ 1.13 µM)	0.1 µg/mL (≈ 0.283 µM)	3.1 µg/mL (≈ 8.76 µM)	1.19	2.5 µg/mL (≈ 7.07 µM)	0.1 µg/mL (≈ 0.283 µM)	–
